Measured values published in the RNAGym collection of RNA variant scans (doi:10.1101/gad.245936.114).
This sample holds only a part of the variants without activity.

B1: tRNA (parent)
chain: CUCUCGGUAGCCAAGUUGGUUUAAGGCGCAAGACUUUAAUUUAUCACUACGAAAUCUUGAGAUCGGGCGUUCGACUCGCCCCCGGGAGAUUUUUUCCUCGAGCAA

Variants of: B1
Test: nonsense suppression (GFP-seq) (ratio to wild type); higher = more function; SUP4oc tRNA, yeast GFP reporter sort-seq
How it was run: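 Nonsense suppression (GFPSEQ) is the median GFP/RFP ratio of each sorting bin, weighted by the variant's estimated share of cells in that bin and expressed relative to the unmutated parent tRNA. Yeast strains carried genome-integrated variants of an ochre-suppressor tRNA from a library with ~3% random mutations, plus a galactose-driven GFP ochre reporter and RFP, and were grown in raffinose/galactose medium containing 80 mg/L adenine. Cells were sorted into GFP/RFP bins, each bin was Illumina-sequenced (phred ≥30), and variants were kept only with ≥100 reads and ≥30 cells.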

Variant | nonsense suppression
CUCUUGGUAGCCAAGUUGGUUUAAGGCGCAAGACUUUAAUUUAUCACUACGAAAUCUUGAGAUCGGGCGUUCGACUCGCGCCCGGGAGAUUUUUUCCUCGAGCAA [C5U C80G] | ≤ 0.026
CUCUCAGUAGCCAAGUUGGUUUAAGGCGCAAGACUUUAAUUUAUCACUACGAAAUCUUGAGAUCGGGCGUUCGACUCGUCCCCGGGACAUUUUUUCCUCGAGCAA [G6A C79U G88C] | ≤ 0.026
CUCUCAGUAGCCAAGUUGGUUUAAGGCGCAAGACUUUAAUUUAUCACUACGAAAACUUGAGAUCGGGCGUUCGACUCGCCCCCGGGAGAUUUUUUCCUCGAGCAA [G6A U55A] | ≤ 0.026
CUCUCAGUAGCCAAGUUGGUUUAAGGCGCAAGACUUUAAUUUAUCACUACGAAACCUUGAGAUCGGGCGUUCGACUCGCCCCCGGGAGAUUUUUUCCUCGAGCAA [G6A U55C] | 0.262
CUCUCAGUAGCCAAGUUGGUUUAAGGCGCAAGACUUUAAUUUAUCACUACGAAAGCUUGAGAUCGGGCGUUCGACUCGCCCCCGGGAGAUUUUUUCCUCGAGCAA [G6A U55G] | ≤ 0.026
CUCUUGGUAGCCAAGUUGGUUUAAGGCCCAAGACUUUAAUUUAUCACUACGAAAUCUUGAGAUCGGGCGUUCGACUCGCCCCCGGGAGAUUUUUUCCUCGAGCAA [C5U G28C] | 0.0292
CUCUCAGUAGCCAAGUUGCUUUAAGGCGCAAGACUUUAAUUUAUCACUACGAAAUCUUGAGAUCGGCCGUUCGACUCGCCCCCGGGGGAUUUUUUCCUCGAGCAA [G6A G19C G67C A87G] | ≤ 0.026
CUCUUGGUAGCCAAGUUGGUUUAAGGCGCAAGACUUUAAUUUAUCACUACGAAAUCUUGAGAUCGGGCGUUCGACUCGCCCCGGGGAGAUUUUUUCCUCGAGCAA [C5U C83G] | ≤ 0.026
CUCUCAGUAGCCAAGUUGGUUUAGGGCGCAAGACUUUAAUUUAUCACUACGAAAUCUUGAGAUCGGGCGUUCGACUCGCCCCCGGGAGAUUUUUUCCUCGAGCAA [G6A A24G] | 0.0293
CUCUCAGUAGCCAAGUUGGUUUAUGGCGCAAGACUUUAAUUUAUCACUACGAAAUCUUGAGAUCGGGCGUUCGACUCGCCCCCGGGAGAUUUUUUCCUCGAGCAA [G6A A24U] | 0.0308
CUCUUGGUAGCCAAGUUGGUUUAAGGCGCAAGACUUUAAUUUAUCACUACGAAAUCUUGAGAUCGGGCGUUCGACUCGUCCCCGGGAGAUUUUUUCCUCGAGCAA [C5U C79U] | 0.0439
CUCUUGGUAGCCAAGUUGGUUUAAGGCGCAAGACUUUAAUUUAUCACUACGAAAUCUUGAGAUCGUGCGUUCGACUCACCCCCGGGAGAUUUUUUCCUCGAGCAA [C5U G66U G78A] | ≤ 0.026
CUCUCAGUAGCCUAGUUGGUUUAAGGCGCAAGACUUUAAUUUAUCACUACGAAAUCUUGAGAUCGGGCGUUCGACUCGCCCCCGGGAGAUUUUUUCCUCGAGCAA [G6A A13U] | 0.0458
CUCUCAGUAGCCGAGUUGGUUUAAGGCGCAAGACUUUAAUUUAUCACUACGAAAUCUUGAGAUCGGGCGUUCGACUCGCCCCCGGGAGAUUUUUUCCUCGAGCAA [G6A A13G] | ≤ 0.026
CUCUUGGUAGCCAAGUUGGUUUAAGGCGCAAGACUUUAAUUUAUCACUACGAAAUCUUGAGAUCGGGCGUUCGACACGACCCCGGGAGAUUUUUUCCUCGAGCAA [C5U U76A C79A] | ≤ 0.026
CUCUCAGUAGCCAAGUUGGUUUAGGGAGGAAGACUUUAAUUUAUCACUACGAAAUCUUGAGAUCGGGCGUUCGACUCGCCCCCGGGAGAUUUUUUCCUCGAGCAA [G6A A24G C27A C29G] | ≤ 0.026
CUCUCAGUAGCCAAGUUGGUUUAAGGCGCAAGACUUUAAUUUAUCACUACGAAAUCUUGAGUUCGGGCGUUCGACUCGCCCCCGGGAGAUUUUUUCCUCGAGCAA [G6A A62U] | ≤ 0.026
CUCUCAGUAGCCAAGUUGGUUUAAGGCGCACGACUUUAAUUUAUCACUACGAAAUCUUGCGAUCGGGCGUUAGACUCGCCCCCGGAAGAUUUUUUCCUCGAGCAA [G6A A31C A60C C72A G86A] | ≤ 0.026
CUCUUGGUAGCCAAGUUGGUUUAAGGCGCAAGACUUUAAUUUAUCACUACGAAAUCUUGAGAUCGGGCGUUCGACUCGCCCCCGUGAGAUUUUUUCCUCGAGCAA [C5U G85U] | 0.0303
CUCUUGGUAGCCAAGUUGGUUUAAGGCGCAAGACUUUAAUUUAUCACUACGAAAUCUUGAGAUCGGGCGUUCGACUCGCCCCCGAGAGAUUUUUUCCUCGAGCAA [C5U G85A] | 0.08
CUCUCAGUAGCCAAGUUGGUUUAAGGCGCAAGACUUUAAUUUAUCACUACGAAAUCUUGAGAGCGGGCGUUCGACUCGCCUCCGGGAGAUUUUUUCCUCGAGCAA [G6A U63G C81U] | ≤ 0.026
CUCUCAGUAGCCAAGUUGGUUUAAGGCGGAAGACUUUAAUUUAUCACUACGAAAUCUUGAGCUCGGGCGUUCGAGUCGCCCCCGGGAGAUUUUUUCCUCGAGCAA [G6A C29G A62C C75G] | ≤ 0.026
CUCUUGGUAGCCAAGUUGCUUUAAGGCGCAAGACAUUAAUUUAUCACUACGAAAUCUUGAGAUCGGGCGUUCGACUCGCCCCCGGGAGGUUUUUUCCUCGAGCAA [C5U G19C U35A A89G] | ≤ 0.026
CUCUCAGUAACCAAGUUGCUUUAAGGCGCAAGACUUUAAUUUAUCACUACGAAUUCUUGAGAUCGGGCGUUCCACUCGCCCCCGGGAUAUUUUUUCCUCGAGCAA [G6A G10A G19C A54U G73C G88U] | ≤ 0.026
CUCUUGGCAGCCAAGUUGGUUUAAGGCGCAAGACUUUAAUUUAUCACUACGAAAUCUUGAGAUCAGGCGUUCGACUCGCCCCCGGGAGAUUUUUUCCUCGAGCAA [C5U U8C G65A] | ≤ 0.026
CUCUUGGUAGCCAAGUCGGUUUAAGGCGCAAGACUUUAAUUUAUCACUACGAAAUCUUGAGAUCGGGCGUUCGACUCGCCCCCGGGAGAUUUUUUCCUCGAGCAA [C5U U17C] | 0.0495
CUCUUGGUAGCCAAGUUGGCUUAAGGCGCAAGACUUUAAUUUAUCACUACGAAAUCUUGAGAUCGGGCGUUCGACUCGCCCCCGGGAGAUUUUUUCCUCGAGCAA [C5U U20C] | ≤ 0.026
